In test [1] the target is T1, Sphingosine 1-phosphate receptor 4 (Homo sapiens, UniProt O95977).
T1 sequence (O95977 whole entry): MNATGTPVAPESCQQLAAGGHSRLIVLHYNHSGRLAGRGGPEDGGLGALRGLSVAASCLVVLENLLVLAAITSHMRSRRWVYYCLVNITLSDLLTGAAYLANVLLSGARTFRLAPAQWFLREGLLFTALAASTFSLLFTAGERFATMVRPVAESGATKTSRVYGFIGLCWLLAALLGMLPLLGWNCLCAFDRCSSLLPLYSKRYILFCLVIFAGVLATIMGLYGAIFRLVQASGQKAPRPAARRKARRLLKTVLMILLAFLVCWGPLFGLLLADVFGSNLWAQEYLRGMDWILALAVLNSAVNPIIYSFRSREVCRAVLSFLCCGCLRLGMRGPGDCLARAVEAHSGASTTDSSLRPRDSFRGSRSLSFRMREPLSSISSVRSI
Description: In vitro binding affinity towards human Sphingosine 1-phosphate receptor 4 expressed in HEK293T cells was determined using [gamma-35S]-GTP as radioligand. Format: cell-based, HEK-293T. In outline:
(§1)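 Membranes (5 µg) from HEK293T cells expressing the relevant human S1P receptor plus G-protein, incubated in GTP-binding buffer (HEPES 50 mM, NaCl 100 mM, MgCl2 5 mM, pH 7.5) with 5 µg saponin, 10 µM GDP, 0.1 nM [γ-35S]GTP and test lipid. Incubation was 30 min at 30°C. Bound label was separated by GF/C filtration and scintillation counted. EC50 is the mean of three experiments.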

For test [2], the target named is T2, Sphingosine 1-phosphate receptor 3 (Homo sapiens, UniProt Q99500). Description: In vitro binding affinity towards human Sphingosine 1-phosphate receptor 3 expressed in HEK293T cells was determined using [gamma-35S]-GTP as radioligand; na denotes not active. Type of test: cell-based. As to conditions: hek-293t; call rule not given here. In outline:
as §1

Test [3] has as its target T3, Sphingosine 1-phosphate receptor 1 (Homo sapiens, UniProt P21453). The experiment in a line: In vitro binding affinity towards human Sphingosine 1-phosphate receptor 1 expressed in HEK293T cells was determined using [gamma-35S]-GTP as radioligand; partial agonist. Format: cell-based, HEK-293T. In a few lines: as §1
Test [4] concerns the target Sphingosine 1-phosphate receptor 2 (Homo sapiens, UniProt O95136). Description: In vitro binding affinity towards human Sphingosine 1-phosphate receptor 2 expressed in HEK293T cells was determined using [gamma-35S]-GTP as radioligand; na denotes not active. Type of test: cell-based. As to conditions: hek-293t. In a few lines:
as §1

Test [5] addresses T4, Sphingosine 1-phosphate receptor 5 (Homo sapiens, UniProt Q9H228). Description: In vitro binding affinity towards human Sphingosine 1-phosphate receptor 5 expressed in HEK293T cells was determined using [gamma-35S]-GTP as radioligand; partial agonist. Type of test: cell-based, HEK-293T. In outline:
as §1

For test [6], the target named is T2, Sphingosine 1-phosphate receptor 3. The experiment in a line: In vitro binding affinity towards human Sphingosine 1-phosphate receptor 3 expressed in HEK293T cells was determined using [gamma-35S]-GTP as radioligand. Type of test: cell-based, HEK-293T.
Test [7] has as its target T3, Sphingosine 1-phosphate receptor 1. The experiment in a line: In vitro binding affinity towards human Sphingosine 1-phosphate receptor 1 expressed in HEK293T cells was determined using [gamma-35S]-GTP as radioligand. Type of test: cell-based, HEK-293T.
For test [8], the target named is T4, Sphingosine 1-phosphate receptor 5. The experiment in a line: In vitro binding affinity towards human Sphingosine 1-phosphate receptor 5 expressed in HEK293T cells was determined using [gamma-35S]-GTP as radioligand; na denotes not active. Type of test: cell-based. As to conditions: hek-293t. In outline: as §1

The structures appear in SMILES notation. pEC50: −log10 of the molar value.

T4 sequence (Q9H228 whole entry): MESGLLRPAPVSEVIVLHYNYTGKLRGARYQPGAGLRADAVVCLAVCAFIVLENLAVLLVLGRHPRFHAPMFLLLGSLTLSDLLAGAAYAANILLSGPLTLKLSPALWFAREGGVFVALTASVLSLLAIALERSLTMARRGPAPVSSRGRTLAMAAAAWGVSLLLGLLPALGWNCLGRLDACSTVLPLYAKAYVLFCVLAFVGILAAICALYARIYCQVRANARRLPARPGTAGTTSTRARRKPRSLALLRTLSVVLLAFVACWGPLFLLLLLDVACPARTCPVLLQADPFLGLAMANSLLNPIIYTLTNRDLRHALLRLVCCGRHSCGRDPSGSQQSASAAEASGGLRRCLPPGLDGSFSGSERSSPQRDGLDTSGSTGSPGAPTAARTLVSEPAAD
T2 sequence (Q99500 whole entry): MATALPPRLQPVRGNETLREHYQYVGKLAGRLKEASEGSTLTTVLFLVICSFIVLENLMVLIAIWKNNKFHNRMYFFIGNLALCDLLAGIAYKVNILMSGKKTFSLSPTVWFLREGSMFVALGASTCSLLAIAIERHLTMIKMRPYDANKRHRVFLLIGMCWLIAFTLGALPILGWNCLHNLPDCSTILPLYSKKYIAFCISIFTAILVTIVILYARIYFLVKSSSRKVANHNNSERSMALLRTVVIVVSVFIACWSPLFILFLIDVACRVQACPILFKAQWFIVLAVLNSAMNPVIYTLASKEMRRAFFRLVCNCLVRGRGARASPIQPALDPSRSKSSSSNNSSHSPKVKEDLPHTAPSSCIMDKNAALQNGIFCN
Sequence of Sphingosine 1-phosphate receptor 2 (O95136 whole entry): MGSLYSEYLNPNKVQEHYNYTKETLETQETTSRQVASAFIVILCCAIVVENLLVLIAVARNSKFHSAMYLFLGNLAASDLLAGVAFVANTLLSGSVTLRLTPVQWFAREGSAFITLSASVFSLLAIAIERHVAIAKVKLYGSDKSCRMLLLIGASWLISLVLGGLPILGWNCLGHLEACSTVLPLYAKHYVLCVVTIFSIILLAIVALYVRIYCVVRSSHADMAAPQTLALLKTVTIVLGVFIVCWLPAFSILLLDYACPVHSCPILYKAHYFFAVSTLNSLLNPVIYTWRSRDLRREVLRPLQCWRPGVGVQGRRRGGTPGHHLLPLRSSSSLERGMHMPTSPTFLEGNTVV
T3 sequence (P21453 whole entry): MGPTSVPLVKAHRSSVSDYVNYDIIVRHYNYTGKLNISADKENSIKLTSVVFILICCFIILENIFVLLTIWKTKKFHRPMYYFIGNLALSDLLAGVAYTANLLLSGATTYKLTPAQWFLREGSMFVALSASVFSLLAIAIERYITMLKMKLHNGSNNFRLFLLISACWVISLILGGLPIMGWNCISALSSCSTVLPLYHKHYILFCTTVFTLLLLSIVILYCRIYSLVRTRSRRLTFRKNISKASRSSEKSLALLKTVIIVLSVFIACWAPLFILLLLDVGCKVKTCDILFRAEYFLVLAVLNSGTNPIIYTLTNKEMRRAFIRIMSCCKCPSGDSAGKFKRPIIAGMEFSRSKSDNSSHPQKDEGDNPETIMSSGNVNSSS

As usually defined, the pEC50 is the EC50 on a negative log10 scale, so that one unit is a factor of ten. For the molecule `CCCCCCCCc1ccc2[nH]c([C@H](N)CO)nc2c1.O=C(O)C(F)(F)F`, the pEC50 in test [1] was 5.80; in test [3] it was 6.48; in test [5], 6.41. The EC50 result in test [2] and in test [4] was “Not Active” throughout.
For the molecule `CCCCCCCCc1ccc2[nH]c([C@@H](N)COP(=O)(O)O)nc2c1.COC(=O)C(F)(F)F`, the pEC50 in test [1] is 7.32; in test [3], 7.43; in test [5], 8.18. Further, the EC50 result in test [2] and in test [4] was “Not Active” throughout.
Take `CCCCCCCCc1ccc2[nH]c([C@@H](N)[C@@H](C)OP(=O)(O)O)nc2c1.O=C(O)C(F)(F)F`: the results for the pEC50 in test [1], in test [3] and in test [5] were 7.03, 6.62 and 7.11, respectively. Moreover, the EC50 result in test [2] and in test [4] was “Not Active” in each case.
On to `CCCCCCCCCCCCC/C=C/[C@@H](O)[C@@H](N)COP(=O)(O)O`, for which the pEC50 in test [1] is 7.43; in test [6], 8.92; in test [7], 7.70.
Consider `CCCCCCCCc1ccc2[nH]c(C(C)(N)COP(=O)(O)O)nc2c1.O=C(O)C(F)(F)F` (stereo not drawn), for which the values for the pEC50 in test [1], in test [3] and in test [5] were 5.92, 6.00 and 6.43, respectively. In addition, the EC50 result in test [2] and in test [4] was “Not Active” in each case.
Turning to `CCCCCCCCc1ccc2[nH]c([C@@H](N)CO)nc2c1.O=C(O)C(F)(F)F`, the pEC50 in test [1] is 5.38; in test [3], 5.68; in test [5], 5.62. In addition, the EC50 entry in test [2] and in test [4] was “Not Active” each time.
On to `CCCCCCCCc1ccc2[nH]c([C@@H](N)[C@@H](C)O)nc2c1.O=C(O)C(F)(F)F`, for which the EC50 entry in test [8], in test [2] and in test [4] was “Not Active” throughout. Besides, the results for the pEC50 in test [1] and in test [3] were 4.48 and 5.54, respectively.
Take `CCCCCCCCc1ccc2[nH]c([C@H](N)COP(=O)(O)O)nc2c1.COC(=O)C(F)(F)F`: the pEC50 was 7.44 in test [1], 7.68 in test [3] and 8.09 in test [5]. The EC50 entry in test [2] and in test [4] was “Not Active” in each case.
